# From ChEMBL document CHEMBL4257499, “Triazole-diindolylmethane conjugates as new antitubercular agents: synthesis, bioevaluation, and molecular docking” (Medchemcomm, 2018)
# Active and inactive are the calls of the source. No cut-off for these calls is given here.
# Experiments:
# Bacillus subtilis = test: Antibacterial activity against Bacillus subtilis NCIM 2079 at 3 ug/ml after 8 hrs relative to control; assay type: functional
# How it was run: (§1)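 Cultures grown to OD600 of 1, then set at 0.1 OD600 and exposed to compound at 3 µg/mL for 8 h at 37 °C. Ampicillin was the positive control. Activity is reported as % inhibition.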
# [1] = tested on: Mycobacterium tuberculosis; test: Antimycobacterial activity against active stage of Mycobacterium tuberculosis H37Ra ATCC 25177 at 3 to 30 ug/ml by XRMA relative to control; assay type: functional
# How it was run: (§2)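 Mtb H37Ra, from a -80 °C stock subcultured once in liquid medium, grown in M. pheli minimal medium (KH2PO4, trisodium citrate, MgSO4, asparagine, glycerol; pH 6.6) in 96-well plates. Primary screen at 30, 10 and 3 µg/mL. XTT reduction menadione read-out at 470 nm against cell-free blank. % inhibition = (control − compound)/(control − blank) × 100, with DMSO-vehicle wells as 100% growth. Duplicates.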
# [2] = tested on: Mycobacterium tuberculosis; test: Antimycobacterial activity against dormant stage of Mycobacterium tuberculosis H37Ra ATCC 25177 at 3 to 30 ug/ml by XRMA relative to control; assay type: functional; how it was run: as §2
# [3] = tested on: Mycobacterium tuberculosis; test: Antimycobacterial activity against active stage of Mycobacterium tuberculosis H37Ra ATCC 25177 by XRMA; assay type: functional, organism-based
# How it was run: (§3)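 Mtb H37Ra in M. pheli medium (pH 6.6) in 96-well plates. XTT reduction menadione read-out at 470 nm, with DMSO vehicle as 100% growth. MIC derived from the dose-response curve. Duplicates, average ± standard deviation.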
# [4] = tested on: Mycobacterium tuberculosis; test: Antimycobacterial activity against dormant stage of Mycobacterium tuberculosis H37Ra ATCC 25177 by XRMA; assay type: functional, organism-based; how it was run: as §3
# Staphylococcus aureus = test: Antibacterial activity against Staphylococcus aureus NCIM 2010 at 3 ug/ml after 8 hrs relative to control; assay type: functional; how it was run: as §1
compound,measurement,setting,value
Brc1ccc2[nH]cc(C(c3cn(-c4ccccc4)nn3)c3c[nH]c4ccc(Br)cc34)c2c1,Activity,Bacillus subtilis,>70%
same,Activity,[1],>87.18%
same,Activity,[2],>87.18%
same,IC50,[3],2.19 µg/mL
same,IC90,[3],30 µg/mL
same,IC50,[4],1.55 µg/mL
same,IC90,[4],9.39 µg/mL
CC(=O)Nc1ccc(-n2cc(C(c3c[nH]c4ccc(Br)cc34)c3c[nH]c4ccc(Br)cc34)nn2)cc1,Activity,Bacillus subtilis,>70%
same,Activity,[1],>87.18%
same,Activity,[2],>87.18%
same,IC50,[3],1.52 µg/mL
same,IC90,[3],6.16 µg/mL
same,IC50,[4],1 µg/mL
same,IC90,[4],3 µg/mL
c1ccc(-n2cc(C(c3c[nH]c4ccccc34)c3c[nH]c4ccccc34)nn2)cc1,Activity,[1],Active
same,Activity,[2],Active
O=[N+]([O-])c1ccc(-n2cc(C(c3c[nH]c4ccccc34)c3c[nH]c4ccccc34)nn2)cc1,Activity,[1],Active
same,Activity,[2],Active
Clc1ccc(-n2cc(C(c3c[nH]c4ccccc34)c3c[nH]c4ccccc34)nn2)cc1,Activity,[1],Active
same,Activity,[2],Active
Clc1cccc(-n2cc(C(c3c[nH]c4ccc(Br)cc34)c3c[nH]c4ccc(Br)cc34)nn2)c1,Activity,Staphylococcus aureus,71.77%
same,Activity,[1],>87.18%
same,Activity,[2],>87.18%
same,IC50,[3],0.22 µg/mL
same,IC90,[3],13.5 µg/mL
same,IC50,[4],0.12 µg/mL
same,IC90,[4],9.84 µg/mL
O=[N+]([O-])c1cccc(-n2cc(C(c3c[nH]c4ccc(Br)cc34)c3c[nH]c4ccc(Br)cc34)nn2)c1,Activity,Bacillus subtilis,>70%
same,Activity,[1],>87.18%
same,Activity,[2],>87.18%
same,IC50,[3],6.25 µg/mL
same,IC90,[3],> 30 µg/mL
same,IC50,[4],2.56 µg/mL
same,IC90,[4],> 30 µg/mL
COc1ccccc1-n1cc(C(c2c[nH]c3ccccc23)c2c[nH]c3ccccc23)nn1,Activity,[1],Active
same,Activity,[2],Active
O=[N+]([O-])c1ccccc1-n1cc(C(c2c[nH]c3ccccc23)c2c[nH]c3ccccc23)nn1,Activity,[1],Active
same,Activity,[2],Active
Cc1ccc(-n2cc(C(c3c[nH]c4ccccc34)c3c[nH]c4ccccc34)nn2)cc1,Activity,[1],Active
same,Activity,[2],Active
Cc1ccc(-n2cc(C(c3c[nH]c4ccc(Br)cc34)c3c[nH]c4ccc(Br)cc34)nn2)cc1,Activity,[1],Active
same,Activity,[2],Active
O=[N+]([O-])c1ccc(-n2cc(C(c3c[nH]c4ccc(Br)cc34)c3c[nH]c4ccc(Br)cc34)nn2)cc1,Activity,[1],>87.18%
same,Activity,[2],>87.18%
same,IC50,[3],14.8 µg/mL
same,IC90,[3],> 30 µg/mL
same,IC50,[4],2.96 µg/mL
same,IC90,[4],> 30 µg/mL
COc1ccc(-n2cc(C(c3c[nH]c4ccccc34)c3c[nH]c4ccccc34)nn2)cc1,Activity,[1],Active
same,Activity,[2],Active
COc1ccccc1-n1cc(C(c2c[nH]c3ccc(Br)cc23)c2c[nH]c3ccc(Br)cc23)nn1,Activity,[1],Active
same,Activity,[2],Active
Clc1ccc(-n2cc(C(c3c[nH]c4ccc(Br)cc34)c3c[nH]c4ccc(Br)cc34)nn2)cc1,Activity,Bacillus subtilis,>70%
same,Activity,[1],>88.22%
same,Activity,[2],>88.22%
COc1ccc(-n2cc(C(c3c[nH]c4ccc(Br)cc34)c3c[nH]c4ccc(Br)cc34)nn2)cc1,Activity,[1],>88.22%
same,Activity,[2],>88.22%
Clc1cccc(-n2cc(C(c3c[nH]c4ccccc34)c3c[nH]c4ccccc34)nn2)c1,Activity,[1],>87.18%
same,Activity,[2],>87.18%
same,IC50,[3],2.04 µg/mL
same,IC90,[3],> 30 µg/mL
same,IC50,[4],0.37 µg/mL
same,IC90,[4],> 30 µg/mL
O=[N+]([O-])c1ccccc1-n1cc(C(c2c[nH]c3ccc(Br)cc23)c2c[nH]c3ccc(Br)cc23)nn1,Activity,[1],>87.18%
same,Activity,[2],>87.18%
same,IC50,[3],2.27 µg/mL
same,IC90,[3],> 30 µg/mL
same,IC50,[4],1 µg/mL
same,IC90,[4],30 µg/mL
CC(=O)Nc1ccc(-n2cc(C(c3c[nH]c4ccccc34)c3c[nH]c4ccccc34)nn2)cc1,Activity,[1],Active
same,Activity,[2],Active
CO[C@H]1/C=C/O[C@@]2(C)Oc3c(C)c(O)c4c(O)c(c(/C=N/N5CCN(C)CC5)c(O)c4c3C2=O)NC(=O)/C(C)=C\C=C\[C@H](C)[C@H](O)[C@@H](C)[C@@H](O)[C@@H](C)[C@H](OC(C)=O)[C@@H]1C [RIFAMPIN],IC50,[3],0.02 µg/mL
same,IC90,[3],0.53 µg/mL
same,IC90,[4],0.8 µg/mL
